Legend:
Type in all cases: ADME, organism-based
[1] = Biodistribution in baboon lung at 85 mg, iv after 60 mins; details: papio hamadryas, read-out: Drug uptake
[2] = Biodistribution in baboon liver at 85 mg, iv after 15 mins; details: papio hamadryas, read-out: Drug uptake
[3] = Biodistribution in baboon liver at 85 mg, iv after 90 mins; details: papio hamadryas, read-out: Drug uptake
[4] = Biodistribution in baboon lung at 85 mg, iv after 30 mins; details: papio hamadryas, read-out: Drug uptake
[5] = Biodistribution in baboon plasma at 85 mg, iv after 90 mins; details: papio hamadryas, read-out: Drug uptake
Procedure, shortened: (§1)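 Anaesthetised baboons received [11C]-labelled drug i.v. (radial arm vein) by PET protocol. Arterial blood was drawn from a popliteal catheter every 5 s for 2 min, then at 2–90 min. Plasma activity is given as %ID/cc. µg/ml values were estimated from the human daily dose per kg scaled to a 17 kg baboon, assuming signal comes from intact drug.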

[6] = Biodistribution in baboon lung at 85 mg, iv after 15 mins; details: papio hamadryas, read-out: Drug uptake
[7] = Biodistribution in baboon plasma at 85 mg, iv after 60 mins; details: papio hamadryas, read-out: Drug uptake; procedure, shortened: as §1
[8] = Biodistribution in baboon liver at 85 mg, iv after 60 mins; details: papio hamadryas, read-out: Drug uptake
[9] = Biodistribution in baboon kidney medulla at 85 mg, iv after 60 mins; details: papio hamadryas, read-out: Drug uptake
Procedure, shortened: (§2)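 The [11C]-labeled drug was given as an i.v. micro dose via a radial arm vein to anesthetized baboons (ketamine 10 mg/kg i.m.; O2/N2O/isoflurane 1–4%), then torso PET. Organ TACs came from manually drawn ROIs and are reported as %ID/cc. µg/ml was estimated assuming a 5 mg/kg dose, a 17 kg baboon, and that the positron signal is intact drug.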

[10] = Biodistribution in baboon whole brain at 85 mg, iv after 30 mins; details: papio hamadryas, read-out: Drug uptake
Procedure, shortened: (§3)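 Brain PET ran 90 min after i.v. [11C]-labelled drug in anaesthetised baboons. Whole-brain regions of interest gave time-activity curves in %ID/cc. µg/ml values were estimated from baboon weight (17 kg) and the recommended human daily dose per kg, assuming signal comes from intact drug.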

[11] = Biodistribution in baboon kidney cortex at 85 mg, iv after 15 mins; details: papio hamadryas, read-out: Drug uptake
[12] = Biodistribution in baboon kidney medulla at 85 mg, iv after 90 mins; details: papio hamadryas, read-out: Drug uptake; procedure, shortened: as §2
[13] = Biodistribution in baboon kidney cortex at 85 mg, iv after 60 mins; details: papio hamadryas, read-out: Drug uptake
[14] = Biodistribution in baboon whole brain at 85 mg, iv after 90 mins; details: papio hamadryas, read-out: Drug uptake; procedure, shortened: as §3
[15] = Biodistribution in baboon heart at 85 mg, iv after 15 mins; details: papio hamadryas, read-out: Drug uptake
[16] = Biodistribution in baboon kidney cortex at 85 mg, iv after 90 mins; details: papio hamadryas, read-out: Drug uptake
[17] = Biodistribution in baboon liver at 85 mg, iv after 30 mins; details: papio hamadryas, read-out: Drug uptake
[18] = Biodistribution in baboon kidney cortex at 85 mg, iv after 30 mins; details: papio hamadryas, read-out: Drug uptake
[19] = Biodistribution in baboon heart at 85 mg, iv after 60 mins; details: papio hamadryas, read-out: Drug uptake
[20] = Biodistribution in baboon heart at 85 mg, iv after 90 mins; details: papio hamadryas, read-out: Drug uptake
[21] = Biodistribution in baboon heart at 85 mg, iv after 30 mins; details: papio hamadryas, read-out: Drug uptake
[22] = Biodistribution in baboon kidney medulla at 85 mg, iv after 30 mins; details: papio hamadryas, read-out: Drug uptake; procedure, shortened: as §2
[23] = Biodistribution in baboon kidney medulla at 85 mg, iv after 15 mins; details: papio hamadryas, read-out: Drug uptake; procedure, shortened: as §2
[24] = Biodistribution in baboon plasma at 85 mg, iv after 15 mins; details: papio hamadryas, read-out: Drug uptake
Procedure, shortened: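 Anesthetised baboons (ketamine 10 mg/kg i.m.; oxygen, nitrous oxide and isoflurane 1–4% during scanning) got a micro dose of [11C]-labelled drug i.v. via a radial arm vein; arterial blood was sampled serially over 90 min. Plasma %ID/cc was converted to µg/ml from the listed dose over a 17 kg baboon, assuming the signal is intact drug.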

[25] = Biodistribution in baboon plasma at 85 mg, iv after 30 mins; details: papio hamadryas, read-out: Drug uptake; procedure, shortened: as §1
[26] = Biodistribution in baboon whole brain at 85 mg, iv after 60 mins; details: papio hamadryas, read-out: Drug uptake; procedure, shortened: as §3
[27] = Biodistribution in baboon lung at 85 mg, iv after 90 mins; details: papio hamadryas, read-out: Drug uptake
[28] = Biodistribution in mouse whole brain at 10 mg/kg, sc after 60 mins; design: dose 10 mg/kg, route subcutaneous; details: read-out: Drug uptake
[29] = Biodistribution in mouse whole brain at 10 mg/kg, sc after 30 mins; design: dose 10 mg/kg, route subcutaneous; details: read-out: Drug uptake

NN[11C](=O)c1ccncc1
concentration at 1 h [1]: 4420 ng/mL | concentration at 0.25 h [2]: 12500 ng/mL | concentration at 1.5 h [3]: 6910 ng/mL | concentration at 0.5 h [4]: 6090 ng/mL | concentration at 1.5 h [5]: 1620 ng/mL | concentration at 0.25 h [6]: 7720 ng/mL | concentration at 1 h [7]: 2050 ng/mL | concentration at 1 h [8]: 7640 ng/mL | concentration at 1 h [9]: 16400 ng/mL | concentration at 0.5 h [10]: 2540 ng/mL | concentration at 0.25 h [11]: 15100 ng/mL | concentration at 1.5 h [12]: 14700 ng/mL | concentration at 1 h [13]: 7720 ng/mL | concentration at 1.5 h [14]: 1750 ng/mL | concentration at 0.25 h [15]: 8720 ng/mL | concentration at 1.5 h [16]: 8540 ng/mL | concentration at 0.5 h [17]: 9710 ng/mL | concentration at 0.5 h [18]: 9260 ng/mL | concentration at 1 h [19]: 3740 ng/mL | concentration at 1.5 h [20]: 4150 ng/mL | concentration at 0.5 h [21]: 6130 ng/mL | concentration at 0.5 h [22]: 15400 ng/mL | concentration at 0.25 h [23]: 18900 ng/mL | concentration at 0.25 h [24]: 3760 ng/mL | concentration at 0.5 h [25]: 2960 ng/mL | concentration at 1 h [26]: 2110 ng/mL | concentration at 1.5 h [27]: 4190 ng/mL

NN[14C](=O)c1ccncc1
concentration at 1 h [28]: 3200 ng/g | concentration at 0.5 h [29]: 4400 ng/g
